# Assays:
# Staphylococcus aureus [1] = assay: Antibacterial activity against Staphylococcus aureus RN4220 after 24 hrs by two-fold serial dilution method; type: functional; conditions: RN4220, 24 h
# In short: (§1)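 Broth microdilution in Mueller-Hinton broth. Bacteria grown to mid-log phase, diluted 1000-fold, and inoculated at 10⁵ CFU/mL. Test compounds in DMSO, final DMSO not above 0.05%, final concentrations 64-0.5 µg/mL. Incubation 24 h at 37 °C, growth read as absorbance at 650 nm. MIC taken as the lowest concentration giving complete growth inhibition. Run three times.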
# Pseudomonas aeruginosa [2] = assay: Antibacterial activity against Pseudomonas aeruginosa 2004 after 24 hrs by two-fold serial dilution method; type: functional; conditions: Pseudomonas aeruginosa, 2004, 24 h
# In short: (§2)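 Broth microdilution in Mueller-Hinton broth over final concentrations of 64–0.5. Bacteria were grown to mid-log phase and diluted 1000-fold, then inoculated at 10⁵ CFU/mL. Compounds were dissolved in DMSO, with final DMSO at most 0.05%. Plates were incubated 24 h at 37 °C and growth read as absorbance at 650 nm. MIC is the concentration giving complete growth inhibition. Three independent runs.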
# Candida albicans = assay: Antifungal activity against Candida albicans 7535 by two-fold serial dilution method; type: functional
# Pseudomonas aeruginosa [3] = assay: Antibacterial activity against Pseudomonas aeruginosa 2742 after 24 hrs by two-fold serial dilution method; type: functional; conditions: Pseudomonas aeruginosa, 2742, 24 h; in short: as §2
# Salmonella typhimurium = assay: Antibacterial activity against Salmonella typhimurium 2421 after 24 hrs by two-fold serial dilution method; type: functional, Salmonella enterica subsp. enterica serovar Typhimurium; conditions: Salmonella enterica, 2421, 24 h; in short: as §2
# Staphylococcus aureus [4] = assay: Antibacterial activity against Staphylococcus aureus 503 after 24 hrs by two-fold serial dilution method; type: functional; conditions: Staphylococcus aureus, 503, 24 h; in short: as §1
# Mus musculus = assay: Antiinflammatory activity in mouse assessed as inhibition of xylene-induced ear edema at 50 mg/kg, ip administered 30 mins before xylene challenge relative to control; type: functional
# In short: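 Mice received compound freshly dissolved in DMSO, 50 mg/kg ip at 0.05 mL/20 g body weight; vehicle controls got DMSO alone. After 30 min, 20 µL xylene was applied to the right ear. After a further 30 min, 7 mm plugs were cut from treated and untreated ears and edema taken as their weight difference. Result is % edema reduction versus vehicle controls.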
# Staphylococcus aureus [5] = assay: Antibacterial activity against quinolone-resistant Staphylococcus aureus CCARM 3519 after 24 hrs by two-fold serial dilution method; type: functional; conditions: CCARM 3519, 24 h; in short: as §1
# Escherichia coli [6] = assay: Antibacterial activity against Escherichia coli KCTC 1924 after 24 hrs by two-fold serial dilution method; type: functional; conditions: KCTC 1924, 24 h; in short: as §2
# Staphylococcus aureus [7] = assay: Antibacterial activity against methicillin-resistant Staphylococcus aureus CCARM 3506 after 24 hrs by two-fold serial dilution method; type: functional; conditions: CCARM 3506, 24 h; in short: as §1
# Escherichia coli [8] = assay: Antibacterial activity against Escherichia coli CCARM 1356 after 24 hrs by two-fold serial dilution method; type: functional; conditions: CCARM 1356, 24 h; in short: as §2
# Streptococcus mutans = assay: Antibacterial activity against Streptococcus mutans 3065 after 24 hrs by two-fold serial dilution method; type: functional; conditions: Streptococcus mutans, 3065, 24 h; in short: as §2
# Staphylococcus aureus [9] = assay: Antibacterial activity against methicillin-resistant Staphylococcus aureus CCARM 3167 after 24 hrs by two-fold serial dilution method; type: functional; conditions: CCARM 3167, 24 h; in short: as §1
# Staphylococcus aureus [10] = assay: Antibacterial activity against quinolone-resistant Staphylococcus aureus CCARM 3505 after 24 hrs by two-fold serial dilution method; type: functional; conditions: CCARM 3505, 24 h; in short: as §1
# Staphylococcus aureus [11] = assay: Antibacterial activity against Staphylococcus aureus 209 after 24 hrs by two-fold serial dilution method; type: functional; conditions: Staphylococcus aureus, 209, 24 h; in short: as §1
SMILES,MIC (Staphylococcus aureus [1]),MIC (Pseudomonas aeruginosa [2]),MIC (Candida albicans),MIC (Pseudomonas aeruginosa [3]),MIC (Salmonella typhimurium),MIC (Staphylococcus aureus [4]),inhibition in vivo at 50 mg/kg (Mus musculus),MIC (Staphylococcus aureus [5]),MIC (Escherichia coli [6]),MIC (Staphylococcus aureus [7]),MIC (Escherichia coli [8]),MIC (Streptococcus mutans),MIC (Staphylococcus aureus [9]),MIC (Staphylococcus aureus [10]),MIC (Staphylococcus aureus [11])
Cc1ccc(-c2nn(-c3ccc([N+](=O)[O-])cc3[N+](=O)[O-])cc2/C=N/NC(=O)c2ccco2)cc1,> 64 µg/mL,> 64 µg/mL,> 64 µg/mL,> 64 µg/mL,> 64 µg/mL,> 64 µg/mL,36%,> 64 µg/mL,> 64 µg/mL,> 64 µg/mL,> 64 µg/mL,> 64 µg/mL,> 64 µg/mL,> 64 µg/mL,> 64 µg/mL
O=C(N/N=C/c1cn(-c2ccc([N+](=O)[O-])cc2[N+](=O)[O-])nc1-c1ccccc1F)c1ccco1,> 64 µg/mL,> 64 µg/mL,> 64 µg/mL,> 64 µg/mL,> 64 µg/mL,> 64 µg/mL,28%,> 64 µg/mL,> 64 µg/mL,> 64 µg/mL,> 64 µg/mL,> 64 µg/mL,> 64 µg/mL,> 64 µg/mL,> 64 µg/mL
N=C(N)N/N=C/c1cn(-c2ccc([N+](=O)[O-])cc2[N+](=O)[O-])nc1-c1ccccc1Cl,4 µg/mL,> 64 µg/mL,2 µg/mL,> 64 µg/mL,8 µg/mL,4 µg/mL,84.6%,8 µg/mL,4 µg/mL,4 µg/mL,16 µg/mL,16 µg/mL,4 µg/mL,4 µg/mL,8 µg/mL
O=C(N/N=C/c1cn(-c2ccc([N+](=O)[O-])cc2[N+](=O)[O-])nc1-c1cccc(Cl)c1)c1ccco1,> 64 µg/mL,> 64 µg/mL,> 64 µg/mL,> 64 µg/mL,> 64 µg/mL,> 64 µg/mL,26.2%,> 64 µg/mL,> 64 µg/mL,> 64 µg/mL,> 64 µg/mL,> 64 µg/mL,> 64 µg/mL,> 64 µg/mL,> 64 µg/mL
N=C(N)N/N=C/c1cn(-c2ccccc2)nc1-c1ccc(Cl)cc1,16 µg/mL,> 64 µg/mL,> 64 µg/mL,> 64 µg/mL,> 64 µg/mL,> 64 µg/mL,46%,> 64 µg/mL,> 64 µg/mL,> 64 µg/mL,> 64 µg/mL,> 64 µg/mL,> 64 µg/mL,> 64 µg/mL,> 64 µg/mL
CCn1cc(C(=O)O)c(=O)c2cc(F)c(N3CCNCC3)cc21 [NORFLOXACIN],,,,,,,,> 64 µg/mL,,4 µg/mL,,,8 µg/mL,> 64 µg/mL,
COc1c(N2CCNC(C)C2)c(F)cc2c(=O)c(C(=O)O)cn(C3CC3)c12 (stereo not drawn) [GATIFLOXACIN],0.25 µg/mL,1 µg/mL,0.5 µg/mL,1 µg/mL,0.5 µg/mL,2 µg/mL,,4 µg/mL,2 µg/mL,2 µg/mL,16 µg/mL,0.5 µg/mL,2 µg/mL,8 µg/mL,2 µg/mL
N=C(N)N/N=C/c1cn(-c2ccc([N+](=O)[O-])cc2[N+](=O)[O-])nc1-c1ccccc1,8 µg/mL,> 64 µg/mL,4 µg/mL,> 64 µg/mL,16 µg/mL,8 µg/mL,86.9%,8 µg/mL,8 µg/mL,8 µg/mL,16 µg/mL,16 µg/mL,8 µg/mL,8 µg/mL,8 µg/mL
O=C(N/N=C/c1cn(-c2ccc([N+](=O)[O-])cc2[N+](=O)[O-])nc1-c1cccc(Br)c1)c1ccco1,> 64 µg/mL,> 64 µg/mL,> 64 µg/mL,> 64 µg/mL,> 64 µg/mL,> 64 µg/mL,25.3%,> 64 µg/mL,> 64 µg/mL,> 64 µg/mL,> 64 µg/mL,> 64 µg/mL,> 64 µg/mL,> 64 µg/mL,> 64 µg/mL
O=C(N/N=C/c1cn(-c2ccc([N+](=O)[O-])cc2[N+](=O)[O-])nc1-c1ccccc1Br)c1ccco1,> 64 µg/mL,> 64 µg/mL,> 64 µg/mL,> 64 µg/mL,> 64 µg/mL,> 64 µg/mL,17.5%,> 64 µg/mL,> 64 µg/mL,> 64 µg/mL,> 64 µg/mL,> 64 µg/mL,> 64 µg/mL,> 64 µg/mL,> 64 µg/mL
N=C(N)N/N=C/c1cn(-c2ccccc2)nc1-c1ccc(F)cc1,8 µg/mL,> 64 µg/mL,8 µg/mL,> 64 µg/mL,> 64 µg/mL,16 µg/mL,61.4%,16 µg/mL,8 µg/mL,8 µg/mL,> 64 µg/mL,> 64 µg/mL,8 µg/mL,16 µg/mL,8 µg/mL
CC(C)Cc1ccc(C(C)C(=O)O)cc1 (stereo not drawn) [IBUPROFEN],,,,,,,29.6%,,,,,,,,
CCC(C)n1ncn(-c2ccc(N3CCN(c4ccc(OCC5COC(Cn6cncn6)(c6ccc(Cl)cc6Cl)O5)cc4)CC3)cc2)c1=O (stereo not drawn) [ITRACONAZOLE],,,0.06 µg/mL,,,,,,,,,,,,
COc1c(N2C[C@@H]3CCCN[C@@H]3C2)c(F)cc2c(=O)c(C(=O)O)cn(C3CC3)c12 [MOXIFLOXACIN],0.25 µg/mL,2 µg/mL,0.5 µg/mL,,0.5 µg/mL,2 µg/mL,,4 µg/mL,,,128 µg/mL,0.25 µg/mL,,,
Cc1onc(-c2ccccc2)c1C(=O)N[C@@H]1C(=O)N2[C@@H]1SC(C)(C)[C@@H]2C(=O)O [OXACILLIN],,,,,,,,1 µg/mL,,> 64 µg/mL,,,> 64 µg/mL,1 µg/mL,
OC(Cn1cncn1)(Cn1cncn1)c1ccc(F)cc1F [FLUCONAZOLE],,,1 µg/mL,,,,,,,,,,,,

# Source: ChEMBL document CHEMBL3627681, “Synthesis and biological evaluation of 1,3-diaryl pyrazole derivatives as potential antibacterial and anti-inflammatory agents” (2015)
